From ChEMBL document CHEMBL3098022, “Multifunctional cholinesterase and amyloid Beta fibrillization modulators. Synthesis and biological investigation” (ACS Med Chem Lett, 2013)
pIC50, pKi: −log10 of the molar value. Calls of active or inactive are those of the source. The rule behind the calls is not given here.

What was measured:
Homo sapiens = species: Homo sapiens; test: Selectivity ratio of Ki for human acetylcholine esterase to Ki for human butyrylcholine esterase
[1] = biological target: T1, Amyloid-beta precursor protein (Homo sapiens, UniProt P05067); test: Inhibition of amyloid beta (1 to 42) aggregation (unknown origin) after 24 hrs by ThT-based fluorescence assay
T1 sequence (P05067 whole entry): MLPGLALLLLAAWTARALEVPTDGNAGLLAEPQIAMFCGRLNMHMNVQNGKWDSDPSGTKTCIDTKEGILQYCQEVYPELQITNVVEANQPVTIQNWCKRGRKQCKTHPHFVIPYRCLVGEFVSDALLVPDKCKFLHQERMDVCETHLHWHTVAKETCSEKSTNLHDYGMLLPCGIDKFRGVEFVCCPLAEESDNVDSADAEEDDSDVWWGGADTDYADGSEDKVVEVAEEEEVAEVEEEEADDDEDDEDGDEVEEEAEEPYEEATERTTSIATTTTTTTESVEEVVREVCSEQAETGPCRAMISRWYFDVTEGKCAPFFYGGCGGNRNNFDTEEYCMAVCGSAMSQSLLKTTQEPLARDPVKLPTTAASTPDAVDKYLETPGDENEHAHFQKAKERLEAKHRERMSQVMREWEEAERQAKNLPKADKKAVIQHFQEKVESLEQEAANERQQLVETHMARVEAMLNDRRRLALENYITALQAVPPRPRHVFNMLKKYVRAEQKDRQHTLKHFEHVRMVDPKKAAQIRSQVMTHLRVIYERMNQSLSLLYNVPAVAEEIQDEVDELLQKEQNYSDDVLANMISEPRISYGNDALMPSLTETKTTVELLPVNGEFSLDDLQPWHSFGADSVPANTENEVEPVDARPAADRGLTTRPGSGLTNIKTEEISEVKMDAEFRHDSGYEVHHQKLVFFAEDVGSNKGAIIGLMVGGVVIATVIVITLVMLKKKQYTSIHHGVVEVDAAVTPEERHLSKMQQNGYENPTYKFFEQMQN

Cholinesterase = Cholinesterase (Homo sapiens, UniProt P06276); test: Inhibition of human butyrylcholine esterase
Chain of Cholinesterase (P06276 whole entry): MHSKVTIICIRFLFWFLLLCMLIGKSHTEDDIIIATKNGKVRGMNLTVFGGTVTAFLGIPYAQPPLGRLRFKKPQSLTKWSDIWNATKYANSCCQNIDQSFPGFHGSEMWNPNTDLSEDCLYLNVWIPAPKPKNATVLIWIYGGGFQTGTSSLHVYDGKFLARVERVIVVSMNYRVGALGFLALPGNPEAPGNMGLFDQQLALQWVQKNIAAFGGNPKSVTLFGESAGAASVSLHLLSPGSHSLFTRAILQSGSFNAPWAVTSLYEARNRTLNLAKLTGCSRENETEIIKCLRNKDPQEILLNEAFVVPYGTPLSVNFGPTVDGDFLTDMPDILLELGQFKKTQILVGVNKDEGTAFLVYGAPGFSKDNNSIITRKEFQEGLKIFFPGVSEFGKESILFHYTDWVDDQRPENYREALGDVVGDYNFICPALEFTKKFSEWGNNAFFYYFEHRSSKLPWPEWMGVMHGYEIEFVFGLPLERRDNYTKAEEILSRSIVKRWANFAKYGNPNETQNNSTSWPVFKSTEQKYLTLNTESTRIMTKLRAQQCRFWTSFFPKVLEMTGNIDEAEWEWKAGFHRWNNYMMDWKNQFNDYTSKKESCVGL

Acetylcholinesterase [2] = biological target: T2, Acetylcholinesterase (Homo sapiens, UniProt P22303); test: Inhibition of human acetylcholine esterase-induced amyloid beta (1 to 40) aggregation by ThT-based fluorescence assay
T2 sequence (P22303 whole entry): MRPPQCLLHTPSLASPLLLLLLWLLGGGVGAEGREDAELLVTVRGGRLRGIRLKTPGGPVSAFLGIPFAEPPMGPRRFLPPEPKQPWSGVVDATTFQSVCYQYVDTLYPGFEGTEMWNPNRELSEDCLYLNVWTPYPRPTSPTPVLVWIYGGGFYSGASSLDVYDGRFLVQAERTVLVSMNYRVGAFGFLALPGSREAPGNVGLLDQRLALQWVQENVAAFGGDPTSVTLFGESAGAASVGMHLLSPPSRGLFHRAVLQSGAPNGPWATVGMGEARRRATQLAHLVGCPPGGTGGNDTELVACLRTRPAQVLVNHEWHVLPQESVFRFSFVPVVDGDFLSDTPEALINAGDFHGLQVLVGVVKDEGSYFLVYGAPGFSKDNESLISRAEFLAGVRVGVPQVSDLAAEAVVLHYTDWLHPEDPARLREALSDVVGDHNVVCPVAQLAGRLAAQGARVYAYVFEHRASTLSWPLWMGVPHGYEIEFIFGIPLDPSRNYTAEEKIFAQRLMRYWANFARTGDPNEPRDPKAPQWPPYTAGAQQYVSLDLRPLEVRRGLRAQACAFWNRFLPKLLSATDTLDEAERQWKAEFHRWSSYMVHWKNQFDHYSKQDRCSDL

Acetylcholinesterase [3] = biological target: T2, Acetylcholinesterase; test: Inhibition of human acetylcholine esterase
Acetylcholinesterase [4] = biological target: T2, Acetylcholinesterase; test: Inhibition of human acetylcholine esterase-induced amyloid beta (1 to 40) aggregation at 100 uM by ThT-based fluorescence assay
[5] = biological target: T1, Amyloid-beta precursor protein; test: Inhibition of amyloid beta (1 to 42) aggregation (unknown origin) at 5 uM by ThT-based fluorescence assay
[6] = biological target: T1, Amyloid-beta precursor protein; test: Inhibition of amyloid beta (1 to 42) oligomerization (unknown origin) assessed as depletion of higher molecular weight oligomers after 6 hrs to 2 days by capillary electrophoresis method
[7] = biological target: T1, Amyloid-beta precursor protein; test: Inhibition of amyloid beta (1 to 42) oligomerization (unknown origin) assessed as amorphous aggregates formation at 50 to 500 uM by transmission electron microscopy
In short: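 Aβ1-42 samples were imaged by transmission electron microscopy with 50 µM test compound added, n = 2.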

[8] = biological target: T1, Amyloid-beta precursor protein; test: Inhibition of amyloid beta (1 to 42) oligomerization (unknown origin) assessed as oligomer stabilization at 200 uM measured immediately by capillary electrophoresis method
[9] = biological target: T1, Amyloid-beta precursor protein; test: Inhibition of amyloid beta (1 to 42) oligomerization (unknown origin) assessed as inhibition of toxic aggregate formation at 500 uM after 24 hrs by capillary electrophoresis method
[10] = biological target: T1, Amyloid-beta precursor protein; test: Inhibition of amyloid beta (1 to 42) oligomerization (unknown origin) assessed as stable smaller oligomer formation at 500 uM after 24 hrs by capillary electrophoresis method
[11] = biological target: T1, Amyloid-beta precursor protein; test: Inhibition of amyloid beta (1 to 42) oligomerization (unknown origin) assessed as depletion of higher molecular weight oligomers formation at 200 to 500 uM by capillary electrophoresis method; settings: TDE = time-dependent effect
[12] = biological target: T1, Amyloid-beta precursor protein; test: Inhibition of amyloid beta (1 to 42) oligomerization (unknown origin) assessed as oligomer stabilization at 200 uM after 6 hrs by capillary electrophoresis method
[13] = biological target: T1, Amyloid-beta precursor protein; test: Inhibition of amyloid beta (1 to 42) oligomerization (unknown origin) assessed as oligomer stabilization at 200 uM after 2 days by capillary electrophoresis method
[14] = biological target: T1, Amyloid-beta precursor protein; test: Inhibition of amyloid beta (1 to 42) oligomerization (unknown origin) assessed as disaggregation of toxic oligomers and precipitation at 200 to 500 uM by transmission electron microscopy relative to control

SMILES: CN(CCCCNc1c2c(nc3c(NC(=O)CNC(=O)CC[C@H](NC(=O)CNC(=O)OCc4ccccc4)C(=O)N[C@@H](Cc4ccccc4)C(=O)OCc4ccccc4)cccc13)CCCC2)CCCNc1c2c(nc3ccccc13)CCCC2
- Ratio Ki (Homo sapiens): 0.07
- pIC50 [1]: 4.29
- pKi (Cholinesterase): 7.67
- pIC50 (Acetylcholinesterase [2]): 3.95
- pKi (Acetylcholinesterase [3]): 8.83
- inhibition (Acetylcholinesterase [4]): 42%

SMILES: c1ccc2c(NCCCCCCCNc3c4c(nc5ccccc35)CCCC4)c3c(nc2c1)CCCC3
- inhibition [5]: 8.4%

SMILES: CN(CCCCNc1c2c(nc3ccccc13)CCCC2)CCCNc1c2c(nc3c(NC(=O)CNC(=O)CC[C@H](NC(=O)CNC(=O)OCc4ccccc4)C(=O)N[C@@H](Cc4ccccc4)C(=O)OCc4ccccc4)cccc13)CCCC2
- Ratio Ki (Homo sapiens): 0.081
- pKi (Cholinesterase): 7.21
- pKi (Acetylcholinesterase [3]): 8.30
- inhibition (Acetylcholinesterase [4]): 42%

SMILES: Nc1cccc2c(NCCCCCCCCNc3c4c(nc5ccccc35)CCCC4)c3c(nc12)CCCC3
- Ratio Ki (Homo sapiens): 0.028
- pKi (Cholinesterase): 8.08
- pKi (Acetylcholinesterase [3]): 9.64

SMILES: O=C(CC[C@H](NC(=O)CNC(=O)OCc1ccccc1)C(=O)N[C@@H](Cc1ccccc1)C(=O)OCc1ccccc1)NCC(=O)Nc1cccc2c(NCCCCCCCCNc3c4c(nc5ccccc35)CCCC4)c3c(nc12)CCCC3
- inhibition [6]: Dose-dependent effect
- inhibition [7]: Active
- inhibition [5]: 81%
- inhibition [8]: 82.5%
- Ratio Ki (Homo sapiens): 0.038
- inhibition [9]: Active
- inhibition [10]: Active
- pKi (Cholinesterase): 7.39
- inhibition [11]: tde
- inhibition [12]: 87.2%
- inhibition [13]: Active
- pKi (Acetylcholinesterase [3]): 8.72
- inhibition (Acetylcholinesterase [4]): 26%
- inhibition [14]: Active

SMILES: O=[N+]([O-])c1cccc2c(NCCCCCCCCNc3c4c(nc5ccccc35)CCCC4)c3c(nc12)CCCC3
- Ratio Ki (Homo sapiens): 13
- pKi (Cholinesterase): 10.22
- pKi (Acetylcholinesterase [3]): 9.11
